Source: ChEMBL document CHEMBL3351381, “Synthesis, structure-activity relationship studies, and antibacterial evaluation of 4-chromanones and chalcones, as well as olympicin A and derivatives” (J Med Chem, 2014)
In brackets after ≈: the same amount, converted by molar mass.

Key:
[1] = system: Mycobacterium tuberculosis; assay: Antimicrobial activity against Mycobacterium tuberculosis H37Rv by microbroth dilution method; assay type: functional
Enterococcus faecalis = assay: Antimicrobial activity against Enterococcus faecalis ATCC 33186 by microbroth dilution method; assay type: functional
Staphylococcus aureus [2] = assay: Antimicrobial activity against methicillin-sensitive Staphylococcus aureus ATCC 29213 by microbroth dilution method; assay type: functional
Escherichia coli [3] = assay: Antimicrobial activity against Escherichia coli K-12 by microbroth dilution method; assay type: functional
Escherichia coli [4] = assay: Antimicrobial activity against tolC-deficient Escherichia coli by microbroth dilution method; assay type: functional
Staphylococcus aureus [5] = assay: Antimicrobial activity against methicillin-resistant Staphylococcus aureus NRS 70 by microbroth dilution method; assay type: functional
Klebsiella pneumoniae = assay: Antimicrobial activity against Klebsiella pneumoniae ATCC 33495 at >200 ug/ml by microbroth dilution method; assay type: functional
Pseudomonas aeruginosa = assay: Antimicrobial activity against Pseudomonas aeruginosa PAO1 at >200 ug/ml by microbroth dilution method; assay type: functional
[6] = Solubility of the compound in DMEM/FBS medium; assay type: physicochemical
Outline: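 Solubility limit estimated from 2-fold serial dilutions in DMEM with 5% FBS kept overnight at 37 °C; highest concentration with no visible precipitate taken.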

Vero = assay: Cytotoxicity against african green monkey Vero cells assessed as reduction in cell viability by MTT assay; assay type: cell-based; settings: Chlorocebus sabaeus
Outline: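 Vero kidney epithelial cells (ATCC CCL-81) in DMEM/10% FBS, trypsinized, seeded near 10% confluence, left overnight to adhere; medium swapped for DMEM/FBS with 2-fold serial compound dilutions.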

[7] = Selectivity index, ratio of CC50 for african green monkey Vero cells to IC50 for methicillin-resistant Staphylococcus aureus NRS 70; assay type: functional
Outline: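 Vero kidney epithelial cells were grown in DMEM/10% FBS, trypsinized, seeded at about 10% confluence and left overnight to adhere. They were then exposed to 2-fold serial compound dilutions in DMEM/FBS, and viability was read by MTT after overnight solubilization. SI = cytotoxic IC50 divided by MIC against MRSA.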

[8] = Inhibition of purified recombinant Escherichia coli topoisomerase 1 assessed as relaxation of supercoiled plasmid DNA after 30 mins by electrophoretic analysis
DNA gyrase = DNA gyrase (Escherichia coli, UniProt P0AES4+P0AES6); assay: Inhibition of Escherichia coli DNA gyrase assessed as supercoiled plasmid DNA formation after 30 mins by electrophoretic analysis; assay type: protein-complex assay
[9] = Inhibition of Escherichia coli topoisomerase 4 assessed as inhibition of decatenation of catenated kinetoplast DNA after 30 mins by electrophoretic analysis

Compound: O=C1CC(C2CCCCC2)Oc2cc(O)cc(O)c21 (stereo unspecified)
- MIC [1]: 100 µg/mL (≈ 381 µM)
- MIC (Enterococcus faecalis): 25 µg/mL (≈ 95.3 µM)
- MIC (Staphylococcus aureus [2]): 25 µg/mL (≈ 95.3 µM)
- MIC (Escherichia coli [3]): > 200 µg/mL
- MIC (Escherichia coli [4]): 6.25 µg/mL (≈ 23.8 µM)
- MIC (Staphylococcus aureus [5]): 25 µg/mL (≈ 95.3 µM)
- MIC (Klebsiella pneumoniae): > 200 µg/mL
- MIC (Pseudomonas aeruginosa): > 200 µg/mL

Compound: CCCCCCOc1cc(O)cc(O)c1C(=O)C(C)CC (racemic)
- MIC [1]: 100 µg/mL (≈ 340 µM)
- MIC (Enterococcus faecalis): 1.56 µg/mL (≈ 5.3 µM)
- MIC (Staphylococcus aureus [2]): 1.56 µg/mL (≈ 5.3 µM)
- MIC (Escherichia coli [3]): > 200 µg/mL
- MIC (Escherichia coli [4]): 3.13 µg/mL (≈ 10.6 µM)
- MIC (Staphylococcus aureus [5]): 1.56 µg/mL (≈ 5.3 µM)
- MIC (Klebsiella pneumoniae): > 200 µg/mL
- MIC (Pseudomonas aeruginosa): > 200 µg/mL

Compound: CCCCCCC1C/C(=N\O)c2c(O)cc(O)cc2O1 (stereo unspecified)
- MIC [1]: 100 µg/mL (≈ 358 µM)
- MIC (Enterococcus faecalis): 12.5 µg/mL (≈ 44.7 µM)
- MIC (Staphylococcus aureus [2]): 6.25 µg/mL (≈ 22.4 µM)
- MIC (Escherichia coli [3]): > 200 µg/mL
- MIC (Escherichia coli [4]): 3.13 µg/mL (≈ 11.2 µM)
- MIC (Staphylococcus aureus [5]): 6.25 µg/mL (≈ 22.4 µM)
- MIC (Klebsiella pneumoniae): > 200 µg/mL
- MIC (Pseudomonas aeruginosa): > 200 µg/mL

Compound: CCCCCCCCCC1C/C(=N\O)c2c(O)cc(O)cc2O1 (stereo unspecified)
- MIC [1]: 100 µg/mL (≈ 311 µM)
- MIC (Enterococcus faecalis): 6.25 µg/mL (≈ 19.4 µM)
- MIC (Staphylococcus aureus [2]): 12.5 µg/mL (≈ 38.9 µM)
- MIC (Escherichia coli [3]): > 200 µg/mL
- MIC (Escherichia coli [4]): > 200 µg/mL
- MIC (Staphylococcus aureus [5]): 12.5 µg/mL (≈ 38.9 µM)
- MIC (Klebsiella pneumoniae): > 200 µg/mL
- MIC (Pseudomonas aeruginosa): > 200 µg/mL
- solubility [6]: 37.5 µg/mL (≈ 117 µM)
- IC50 (Vero): 10.1 µg/mL (≈ 31.4 µM)
- Selectivity Index [7]: 0.8

Compound: CCCC1CC(=O)c2c(OCOC)cc(OCOC)cc2O1 (stereo unspecified)
- MIC [1]: 100 µg/mL (≈ 322 µM)
- MIC (Enterococcus faecalis): > 200 µg/mL
- MIC (Staphylococcus aureus [2]): > 200 µg/mL
- MIC (Escherichia coli [3]): > 200 µg/mL
- MIC (Escherichia coli [4]): 100 µg/mL (≈ 322 µM)
- MIC (Staphylococcus aureus [5]): > 200 µg/mL
- MIC (Klebsiella pneumoniae): > 200 µg/mL
- MIC (Pseudomonas aeruginosa): > 200 µg/mL

Compound: CCCCCCCCOc1ccccc1C1CC(=O)c2ccc(O)cc2O1 (stereo unspecified)
- MIC [1]: > 200 µg/mL
- MIC (Enterococcus faecalis): 1.56 µg/mL (≈ 4.23 µM)
- MIC (Staphylococcus aureus [2]): 12.5 µg/mL (≈ 33.9 µM)
- MIC (Escherichia coli [3]): > 200 µg/mL
- MIC (Escherichia coli [4]): > 200 µg/mL
- MIC (Staphylococcus aureus [5]): 3.13 µg/mL (≈ 8.49 µM)
- MIC (Klebsiella pneumoniae): > 200 µg/mL
- MIC (Pseudomonas aeruginosa): > 200 µg/mL
- solubility [6]: > 200 µg/mL
- IC50 (Vero): 17 µg/mL (≈ 46.1 µM)
- Selectivity Index [7]: 5.4
- IC50 [8]: > 500 µM
- IC50 (DNA gyrase): > 1000 µM
- IC50 [9]: > 1000 µM

Compound: CCCCCCCC1CC(O)c2ccc(O)cc2O1 (stereo unspecified)
- MIC [1]: 25 µg/mL (≈ 94.6 µM)
- MIC (Enterococcus faecalis): 25 µg/mL (≈ 94.6 µM)
- MIC (Staphylococcus aureus [2]): 12.5 µg/mL (≈ 47.3 µM)
- MIC (Escherichia coli [3]): > 200 µg/mL
- MIC (Escherichia coli [4]): 6.25 µg/mL (≈ 23.6 µM)
- MIC (Staphylococcus aureus [5]): 12.5 µg/mL (≈ 47.3 µM)
- MIC (Klebsiella pneumoniae): > 200 µg/mL
- MIC (Pseudomonas aeruginosa): > 200 µg/mL

Compound: CCCCCCCCCC1C/C(=N\OC)c2c(O)cc(O)cc2O1 (stereo unspecified)
- MIC [1]: 200 µg/mL (≈ 596 µM)
- MIC (Enterococcus faecalis): > 200 µg/mL
- MIC (Staphylococcus aureus [2]): 100 µg/mL (≈ 298 µM)
- MIC (Escherichia coli [3]): > 200 µg/mL
- MIC (Escherichia coli [4]): > 200 µg/mL
- MIC (Staphylococcus aureus [5]): 25 µg/mL (≈ 74.5 µM)
- MIC (Klebsiella pneumoniae): > 200 µg/mL
- MIC (Pseudomonas aeruginosa): > 200 µg/mL

Compound: CCCCCCCCOc1cc(O)cc(O)c1C(=O)C(C)CC (racemic)
- MIC [1]: 100 µg/mL (≈ 310 µM)
- MIC (Enterococcus faecalis): 0.78 µg/mL (≈ 2.42 µM)
- MIC (Staphylococcus aureus [2]): 1.56 µg/mL (≈ 4.84 µM)
- MIC (Escherichia coli [3]): > 200 µg/mL
- MIC (Escherichia coli [4]): > 200 µg/mL
- MIC (Staphylococcus aureus [5]): 1.56 µg/mL (≈ 4.84 µM)
- MIC (Klebsiella pneumoniae): > 200 µg/mL
- MIC (Pseudomonas aeruginosa): > 200 µg/mL
- IC50 [8]: > 500 µM
- IC50 (DNA gyrase): > 1000 µM
- IC50 [9]: 30 µM

Compound: O=C1CC2(CCCC2)Oc2cc(O)ccc21
- MIC [1]: 200 µg/mL (≈ 916 µM)
- MIC (Enterococcus faecalis): > 200 µg/mL
- MIC (Staphylococcus aureus [2]): > 200 µg/mL
- MIC (Escherichia coli [3]): > 200 µg/mL
- MIC (Escherichia coli [4]): 100 µg/mL (≈ 458 µM)
- MIC (Staphylococcus aureus [5]): > 200 µg/mL
- MIC (Klebsiella pneumoniae): > 200 µg/mL
- MIC (Pseudomonas aeruginosa): > 200 µg/mL

Compound: CSc1ccc2c(c1)N(CCC1CCCCN1C)c1ccccc1S2 (stereo unspecified) [THIORIDAZINE]
- IC50 (Vero): 5.3 µg/mL (≈ 14.3 µM)

Compound: CCCC1CC(=O)c2c(O)cc(O)cc2O1 (stereo unspecified)
- MIC [1]: 200 µg/mL (≈ 900 µM)
- MIC (Enterococcus faecalis): 200 µg/mL (≈ 900 µM)
- MIC (Staphylococcus aureus [2]): 100 µg/mL (≈ 450 µM)
- MIC (Escherichia coli [3]): > 200 µg/mL
- MIC (Escherichia coli [4]): 50 µg/mL (≈ 225 µM)
- MIC (Staphylococcus aureus [5]): 100 µg/mL (≈ 450 µM)
- MIC (Klebsiella pneumoniae): > 200 µg/mL
- MIC (Pseudomonas aeruginosa): > 200 µg/mL

Compound: C=CCOc1ccccc1C1CC(=O)c2c(O)cc(O)cc2O1 (stereo unspecified)
- MIC [1]: > 200 µg/mL
- MIC (Enterococcus faecalis): 50 µg/mL (≈ 160 µM)
- MIC (Staphylococcus aureus [2]): 25 µg/mL (≈ 80 µM)
- MIC (Escherichia coli [3]): > 200 µg/mL
- MIC (Escherichia coli [4]): 6.25 µg/mL (≈ 20 µM)
- MIC (Staphylococcus aureus [5]): 12.5 µg/mL (≈ 40 µM)
- MIC (Klebsiella pneumoniae): > 200 µg/mL
- MIC (Pseudomonas aeruginosa): > 200 µg/mL

Compound: CCn1cc(C(=O)O)c(=O)c2ccc(C)nc21 [NALIDIXIC ACID]
- IC50 [9]: 806 µM

Compound: CCCCCCCCCC1CC(O)c2ccc(O)cc2O1 (stereo unspecified)
- MIC [1]: > 200 µg/mL
- MIC (Enterococcus faecalis): 50 µg/mL (≈ 171 µM)
- MIC (Staphylococcus aureus [2]): 20 µg/mL (≈ 68.4 µM)
- MIC (Escherichia coli [3]): > 200 µg/mL
- MIC (Escherichia coli [4]): 12.5 µg/mL (≈ 42.7 µM)
- MIC (Staphylococcus aureus [5]): 25 µg/mL (≈ 85.5 µM)
- MIC (Klebsiella pneumoniae): > 200 µg/mL
- MIC (Pseudomonas aeruginosa): > 200 µg/mL

Compound: CCCCCCCCCC1CC(=O)c2c(OCOC)cc(OCOC)cc2O1 (stereo unspecified)
- MIC [1]: 100 µg/mL (≈ 253 µM)
- MIC (Enterococcus faecalis): > 200 µg/mL
- MIC (Staphylococcus aureus [2]): > 200 µg/mL
- MIC (Escherichia coli [3]): > 200 µg/mL
- MIC (Escherichia coli [4]): > 200 µg/mL
- MIC (Staphylococcus aureus [5]): > 200 µg/mL
- MIC (Klebsiella pneumoniae): > 200 µg/mL
- MIC (Pseudomonas aeruginosa): > 200 µg/mL
